Source: article PMC4445880 (ACS chemical biology, 2013)
Several values for one entry are separate records, joined by “and”; a condition that tells them apart may be missing. Identical values can stand only once.

Assays:
[1] = test system: rat caudal arterial smooth muscle; test: RLC20 phosphorylation in rat caudal arterial smooth muscle; conditions: 100 µM; 30 min CLa exposure
CK1α = CK1α (Homo sapiens, UniProt P48729); test: 33P-ATP filter-binding kinase assay; assay type: biochemical; conditions: read-out: % activity against kinase, kinome profile
Summary of the method: (§1)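 Kinome panel of 124 purified protein kinases run by an outside profiling centre using a ³³P-ATP filter-binding assay. Test compound was tested at 10 µM. Read-out is residual % enzyme activity.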

PIM1 = PIM1 (Homo sapiens, UniProt P11309); test: 33P-ATP filter-binding kinase assay; assay type: biochemical
GFP-ZIPK = GFP-ZIPK (Homo sapiens, UniProt O43293); test: FLECS elution from γ-linked ATP Sepharose; assay type: binding; conditions: for elution of GFP-ZIPK from ATP Sepharose: titration 0.1−300 µM
Summary of the method: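 Full-length ZIPK with N-terminal GFP was expressed in HEK293 cells. Crude lysate was bound to γ-linked ATP Sepharose for 0.5 h at 4 °C (pH 7.5, 60 mM MgCl₂), washed with high- then low-salt buffer, and split into 96-well filter plates. Test compound was added for 10 min at RT, as a 900 µM solution (screen) or 0.1−300 µM (titration), in 10% DMSO. Filtrate fluorescence was read at 485/535 nm. Controls were ATP 2−200 mM (positive) and 10% DMSO (negative). Hits were wells with >5000 counts (2.5 × background), checked by Western blot.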

smMLCK = smMLCK (Homo sapiens, UniProt Q15746); test: 33P-ATP filter-binding kinase assay; assay type: biochemical
aortic SM cells = test: RLC20 phosphorylation in aortic smooth muscle cells, basal and S1P stimulated; assay type: cell-based, human; conditions: 50 µM, 30 min; for relative percent RLC20 phosphorylation, S1P stimulated state: S1P 0.25 µM
Summary of the method: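 A mouse aortic smooth muscle cell line was grown in AmnioMax with 10% FBS at 37 °C and 5% CO₂, then serum-starved for 16 h. Subconfluent cells were given S1P (0.25 µM, 5 min) or left basal. They were then treated with test compound (50 µM) or 0.1% DMSO for 30 min. Cells were lysed in 1% SDS, 300 mM NaCl and 50 mM Tris-HCl pH 7.5. Phospho-RLC20 was measured by Western blot and densitometry.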

IRAK4 = molecular target: T1, IRAK4 (Homo sapiens, UniProt Q9NWZ3); test: 33P-ATP filter-binding kinase assay; assay type: biochemical
T1 sequence (Q9NWZ3 1-460): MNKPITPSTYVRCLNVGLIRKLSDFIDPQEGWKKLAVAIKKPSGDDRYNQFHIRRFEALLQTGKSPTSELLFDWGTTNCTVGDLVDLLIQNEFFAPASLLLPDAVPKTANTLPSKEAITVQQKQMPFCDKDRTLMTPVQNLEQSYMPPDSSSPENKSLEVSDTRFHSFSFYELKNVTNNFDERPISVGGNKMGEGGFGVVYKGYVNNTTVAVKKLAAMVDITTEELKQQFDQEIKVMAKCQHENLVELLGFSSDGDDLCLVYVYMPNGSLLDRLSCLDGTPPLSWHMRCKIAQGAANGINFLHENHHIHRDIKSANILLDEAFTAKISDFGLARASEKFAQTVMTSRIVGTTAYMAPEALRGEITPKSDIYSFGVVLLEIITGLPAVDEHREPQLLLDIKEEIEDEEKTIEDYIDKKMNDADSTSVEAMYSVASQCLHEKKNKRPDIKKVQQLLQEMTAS

[2] = test system: rat caudal arterial smooth muscle strips; test: Calyculin A induced contraction of rat caudal arterial smooth muscle strips; conditions: 100 µM, calyculin A 0.5 mM; for maximum contractile force: 3 h
Summary of the method: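 Intact rat caudal arterial smooth muscle strips were contracted with calyculin A (0.5 mM, 3 h). This was done in the presence of vehicle (DMSO) or test compound at 100 µM. Maximal force was expressed as percent of an initial reference KCl contraction. Time to reach 50% of maximal contraction after calyculin A was also calculated.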

rabbit ileum = test: RLC20 and MYPT1 phosphorylation in Ca2+-sensitized rabbit ileum; conditions: HS38 50 µM
PKA = PKA (Homo sapiens, UniProt P17612); test: 33P-ATP filter-binding kinase assay; assay type: biochemical; conditions: read-out: % activity against kinase, kinome profile
Summary of the method: as §1

CaMK2 = test: 33P-ATP filter-binding kinase assay; assay type: biochemical, human; conditions: read-out: % activity against kinase, kinome profile
Summary of the method: as §1

ROCK2 = ROCK2 (Rattus norvegicus, UniProt Q62868); test: 33P-ATP filter-binding kinase assay; assay type: biochemical, human
PIM2 = PIM2 (Homo sapiens, UniProt Q9P1W9); test: 33P-ATP filter-binding kinase assay; assay type: biochemical
[3] = test system: human coronary artery smooth muscle cells (CA-VSMC); test: Phosphorylation in human coronary artery smooth muscle cells; assay type: cell-based; conditions: HS38 10 µM, 40 min
[4] = test system: rabbit ileum smooth muscle; test: Ca2+-independent force development in rabbit ileum after MC-LR; conditions: pCa 9.0; MC-LR 10 µM
PKN2 = PKN2 (Homo sapiens, UniProt Q16513); test: 33P-ATP filter-binding kinase assay; assay type: biochemical; conditions: read-out: % activity against kinase, kinome profile
Summary of the method: as §1

DAPK3 = DAPK3 (Homo sapiens, UniProt O43293); test: KINOMEscan active-site dependent competition binding assay; conditions: DAPK3 (ZIPK); from Kd values
DAPK1 = DAPK1 (Homo sapiens, UniProt P53355); test: as above; conditions: from Kd values
Chain of DAPK1 (P53355 whole entry): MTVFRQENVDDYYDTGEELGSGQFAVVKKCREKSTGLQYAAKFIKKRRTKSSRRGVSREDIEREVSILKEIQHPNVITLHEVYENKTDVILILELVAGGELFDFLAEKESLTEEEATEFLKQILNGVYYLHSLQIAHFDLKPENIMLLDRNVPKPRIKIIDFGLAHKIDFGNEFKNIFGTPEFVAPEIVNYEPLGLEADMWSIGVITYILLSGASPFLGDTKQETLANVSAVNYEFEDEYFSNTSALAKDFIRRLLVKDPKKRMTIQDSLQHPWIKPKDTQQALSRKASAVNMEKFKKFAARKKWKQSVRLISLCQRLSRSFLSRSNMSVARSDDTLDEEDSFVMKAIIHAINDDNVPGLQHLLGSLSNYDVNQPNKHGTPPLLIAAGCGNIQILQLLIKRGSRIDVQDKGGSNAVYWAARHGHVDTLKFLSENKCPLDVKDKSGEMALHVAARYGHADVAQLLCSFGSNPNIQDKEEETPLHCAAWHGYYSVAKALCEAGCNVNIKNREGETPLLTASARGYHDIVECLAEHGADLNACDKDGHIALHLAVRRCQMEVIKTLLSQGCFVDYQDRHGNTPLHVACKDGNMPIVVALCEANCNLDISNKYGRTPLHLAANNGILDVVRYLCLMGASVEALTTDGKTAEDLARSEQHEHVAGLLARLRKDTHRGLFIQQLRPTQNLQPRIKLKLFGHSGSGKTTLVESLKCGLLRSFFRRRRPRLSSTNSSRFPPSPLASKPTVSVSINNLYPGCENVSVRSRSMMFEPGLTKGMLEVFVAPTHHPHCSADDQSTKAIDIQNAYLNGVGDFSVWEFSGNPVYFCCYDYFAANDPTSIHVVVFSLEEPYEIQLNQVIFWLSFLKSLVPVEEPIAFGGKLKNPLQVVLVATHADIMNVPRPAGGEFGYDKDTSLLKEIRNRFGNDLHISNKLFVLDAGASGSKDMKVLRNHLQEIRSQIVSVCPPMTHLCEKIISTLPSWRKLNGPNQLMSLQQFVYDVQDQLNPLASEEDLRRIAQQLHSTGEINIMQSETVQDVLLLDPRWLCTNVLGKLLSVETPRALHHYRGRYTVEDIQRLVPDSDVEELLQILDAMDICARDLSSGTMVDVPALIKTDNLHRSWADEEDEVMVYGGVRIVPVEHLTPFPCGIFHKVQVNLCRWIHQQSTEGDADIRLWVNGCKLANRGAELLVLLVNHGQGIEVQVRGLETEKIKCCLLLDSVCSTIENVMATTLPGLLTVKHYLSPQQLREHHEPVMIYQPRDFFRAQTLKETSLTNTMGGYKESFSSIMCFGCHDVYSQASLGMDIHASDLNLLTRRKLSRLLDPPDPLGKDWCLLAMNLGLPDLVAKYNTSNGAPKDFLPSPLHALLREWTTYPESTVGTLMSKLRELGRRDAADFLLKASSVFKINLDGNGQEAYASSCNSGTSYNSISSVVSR

Chain of GFP-ZIPK (O43293 whole entry): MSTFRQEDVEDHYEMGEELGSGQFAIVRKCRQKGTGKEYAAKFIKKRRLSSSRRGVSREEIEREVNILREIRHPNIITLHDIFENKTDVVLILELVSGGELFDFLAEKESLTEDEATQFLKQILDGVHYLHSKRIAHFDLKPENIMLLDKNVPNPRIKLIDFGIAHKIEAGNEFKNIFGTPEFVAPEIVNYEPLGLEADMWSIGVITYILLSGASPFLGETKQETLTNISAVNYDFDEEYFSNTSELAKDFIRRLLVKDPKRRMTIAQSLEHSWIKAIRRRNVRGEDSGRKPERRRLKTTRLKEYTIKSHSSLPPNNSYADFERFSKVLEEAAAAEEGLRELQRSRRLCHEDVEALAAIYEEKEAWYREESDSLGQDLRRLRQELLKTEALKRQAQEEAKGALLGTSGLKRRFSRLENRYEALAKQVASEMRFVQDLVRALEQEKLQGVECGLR
Chain of ROCK2 (Q62868 2-543 limits assumed): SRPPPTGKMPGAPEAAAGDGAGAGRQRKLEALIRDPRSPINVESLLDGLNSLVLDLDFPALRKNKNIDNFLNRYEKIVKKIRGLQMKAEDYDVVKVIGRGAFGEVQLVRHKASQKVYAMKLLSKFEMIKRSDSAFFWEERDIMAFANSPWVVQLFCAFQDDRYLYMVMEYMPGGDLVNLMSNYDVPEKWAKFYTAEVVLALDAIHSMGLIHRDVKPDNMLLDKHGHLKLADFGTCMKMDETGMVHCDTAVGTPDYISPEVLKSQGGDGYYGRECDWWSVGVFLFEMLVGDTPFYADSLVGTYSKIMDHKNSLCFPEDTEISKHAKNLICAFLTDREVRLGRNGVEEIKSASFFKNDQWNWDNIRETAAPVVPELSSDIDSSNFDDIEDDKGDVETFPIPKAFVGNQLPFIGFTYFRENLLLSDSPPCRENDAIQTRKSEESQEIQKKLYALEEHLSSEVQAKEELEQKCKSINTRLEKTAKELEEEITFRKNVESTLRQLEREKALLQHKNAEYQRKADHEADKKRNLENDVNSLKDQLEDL
Chain of DAPK3 (O43293 whole entry): as the sequence (O43293 whole entry) above
Chain of PIM2 (Q9P1W9 whole entry): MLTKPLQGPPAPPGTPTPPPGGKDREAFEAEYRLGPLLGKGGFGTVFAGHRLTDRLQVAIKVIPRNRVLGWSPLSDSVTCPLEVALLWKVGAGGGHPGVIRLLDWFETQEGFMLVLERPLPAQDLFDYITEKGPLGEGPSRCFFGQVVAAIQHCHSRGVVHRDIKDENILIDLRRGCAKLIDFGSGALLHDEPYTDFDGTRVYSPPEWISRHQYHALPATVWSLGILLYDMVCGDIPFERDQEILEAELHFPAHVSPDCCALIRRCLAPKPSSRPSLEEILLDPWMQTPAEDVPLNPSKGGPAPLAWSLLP
Chain of PIM1 (P11309 whole entry): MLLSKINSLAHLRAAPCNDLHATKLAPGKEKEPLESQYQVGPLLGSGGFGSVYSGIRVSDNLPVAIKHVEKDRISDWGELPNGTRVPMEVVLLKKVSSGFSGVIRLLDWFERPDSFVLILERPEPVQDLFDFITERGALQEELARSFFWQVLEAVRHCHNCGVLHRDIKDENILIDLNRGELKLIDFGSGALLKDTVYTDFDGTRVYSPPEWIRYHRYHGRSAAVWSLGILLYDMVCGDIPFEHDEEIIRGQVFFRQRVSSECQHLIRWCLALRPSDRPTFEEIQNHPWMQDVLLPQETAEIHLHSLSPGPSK
Chain of CK1α (P48729 whole entry): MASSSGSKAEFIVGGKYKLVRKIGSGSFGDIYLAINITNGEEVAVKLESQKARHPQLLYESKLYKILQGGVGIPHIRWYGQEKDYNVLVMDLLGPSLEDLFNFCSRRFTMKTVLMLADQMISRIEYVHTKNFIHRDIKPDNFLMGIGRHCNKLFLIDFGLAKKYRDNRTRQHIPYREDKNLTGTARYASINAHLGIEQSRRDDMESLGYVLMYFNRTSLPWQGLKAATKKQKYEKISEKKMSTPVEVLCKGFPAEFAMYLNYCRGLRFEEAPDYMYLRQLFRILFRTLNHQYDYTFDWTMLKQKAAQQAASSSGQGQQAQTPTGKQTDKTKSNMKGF
Chain of smMLCK (Q15746 1464-1719 limits assumed): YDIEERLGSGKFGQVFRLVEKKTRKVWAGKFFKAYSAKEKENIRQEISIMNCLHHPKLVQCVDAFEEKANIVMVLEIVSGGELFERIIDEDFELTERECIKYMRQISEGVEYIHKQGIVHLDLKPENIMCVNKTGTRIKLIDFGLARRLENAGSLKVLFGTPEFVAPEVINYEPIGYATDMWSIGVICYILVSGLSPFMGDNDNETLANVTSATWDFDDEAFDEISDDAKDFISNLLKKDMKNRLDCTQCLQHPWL
Chain of PKN2 (Q16513 whole entry): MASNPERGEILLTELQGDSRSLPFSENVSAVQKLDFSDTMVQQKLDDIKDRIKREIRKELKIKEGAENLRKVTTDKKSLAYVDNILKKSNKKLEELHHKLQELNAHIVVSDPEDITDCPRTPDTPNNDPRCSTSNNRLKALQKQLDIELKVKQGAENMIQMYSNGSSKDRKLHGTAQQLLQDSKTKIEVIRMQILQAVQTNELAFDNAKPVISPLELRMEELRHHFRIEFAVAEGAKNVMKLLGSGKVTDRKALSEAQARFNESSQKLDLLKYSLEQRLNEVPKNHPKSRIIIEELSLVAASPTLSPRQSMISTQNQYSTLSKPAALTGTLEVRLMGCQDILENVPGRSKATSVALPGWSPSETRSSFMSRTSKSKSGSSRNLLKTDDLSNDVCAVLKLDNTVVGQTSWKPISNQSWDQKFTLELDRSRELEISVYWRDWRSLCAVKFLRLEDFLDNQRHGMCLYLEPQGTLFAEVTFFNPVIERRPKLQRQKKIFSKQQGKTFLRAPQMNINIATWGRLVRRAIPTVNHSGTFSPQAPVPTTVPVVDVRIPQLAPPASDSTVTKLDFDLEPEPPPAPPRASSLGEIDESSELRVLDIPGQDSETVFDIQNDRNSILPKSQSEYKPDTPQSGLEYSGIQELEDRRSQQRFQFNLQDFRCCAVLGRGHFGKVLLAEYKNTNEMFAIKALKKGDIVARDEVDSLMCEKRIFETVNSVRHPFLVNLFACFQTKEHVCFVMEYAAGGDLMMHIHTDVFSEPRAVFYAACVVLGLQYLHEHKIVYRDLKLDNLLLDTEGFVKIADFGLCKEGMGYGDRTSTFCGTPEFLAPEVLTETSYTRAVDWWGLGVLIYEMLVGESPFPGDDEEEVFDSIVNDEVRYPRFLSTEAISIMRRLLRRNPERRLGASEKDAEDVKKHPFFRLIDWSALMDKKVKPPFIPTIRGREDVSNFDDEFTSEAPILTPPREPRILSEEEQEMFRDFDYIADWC

Which RLC20 phosphorylation [1] does the source give for `CC(Sc1nc2c(cnn2-c2cccc(Cl)c2)c(=O)[nH]1)C(N)=O` (stereo not shown) [HS38, 2-((1-(3-chlorophenyl)-4-oxo-4,5-dihydro-1H-pyrazolo[3,4-d]pyrimidin-6-yl)thio)propanamide] here?
Its RLC20 phosphorylation is “significant reduction”.

And the inhibition (CK1α)?
The inhibition was < 10%.

What about the “fold less potent than against DAPK1 and PIM3” value (PIM1) of the same molecule?
The value was ~ 10 fold.

What about the “increase in fluorescence above background” value (GFP-ZIPK; FLECS screen, elution of GFP-ZIPK, drug candidate 900 µM solution) of the same molecule?
Its value is > 4 fold.

And the “elution of GFP-ZIPK from ATP Sepharose” value (GFP-ZIPK)?
The value was “produced a sigmoidal curve”.

And the “fold less potent than against DAPK1 and PIM3” value (smMLCK)?
Its value is ~ 100 fold.

What about the “relative percent RLC20 phosphorylation, basal (unstimulated) state” value (aortic SM cells) of the same molecule?
The value was “significantly decreased”.

What about the “relative percent RLC20 phosphorylation, S1P stimulated state” value (aortic SM cells) of the same molecule?
The value was “significantly decreased”.

What about the “fold less potent than against DAPK1 and PIM3” value (IRAK4) of the same molecule?
The value was ~ 10 fold.

And the “time required to reach 50% of maximal contraction (t1/2 max)” value [2]?
The value was “more than doubled”.

And the maximum contractile force [2]?
The maximum contractile force was “without significantly affecting”.

And the “MYPT1 Thr696 phosphorylation level” value (rabbit ileum)?
The value was “significantly reduced”.

And the RLC20 phosphorylation level (rabbit ileum)?
The RLC20 phosphorylation level was “significantly reduced”.

And the inhibition (PKA)?
The inhibition was < 10%.

And the inhibition (CaMK2)?
The inhibition was < 10%.

And the IC50 (ROCK2)?
Its IC50 is > 200 µM.

And the “activity against ROCK2” value (ROCK2; ROCK2, duplicate validation)?
Its value is “completely inactive”.

And the inhibition (ROCK2; read-out: % activity against kinase, ROCK2, kinome profile)?
The inhibition was < 10%.

What about the “fold less potent than against DAPK1 and PIM3” value (PIM2) of the same molecule?
The value was ~ 100 fold.

And the “phosphorylation state of Par-4” value [3]?
Its value is “not significantly affected”.

What about the “phosphorylation state of T855 of MYPT1” value [3] of the same molecule?
Its value is “not significantly affected”.

And the “decrease in RLC20 phosphorylation” value ([3]; serum-free and 5% FBS conditions)?
Its value is 21−23%.

And the “lag time to the onset of force” value [4]?
Its value is “increased”.

And the “rate of force development (t1/2)” value [4]?
Its value is “increased”.

And the inhibition (PKN2)?
The inhibition was < 10%.

`O=c1[nH]c(SCCO)nc2c1cnn2-c1cccc(Cl)c1` [HS43, 1-(3-Chlorophenyl)-6-((2-hydroxyethyl)thio)-1,5-dihydro-4H-pyrazolo[3,4-d]pyrimidin-4-one] was tested. Which RLC20 phosphorylation [1] did it give?
The RLC20 phosphorylation was “did not affect”.

And the “fold less potent than HS38 / lower affinity” value (DAPK3)?
The value was 5 fold and ~ 5 fold.

And the “elution of GFP-ZIPK from ATP Sepharose” value (GFP-ZIPK)?
Its value is “eluted far less GFP-ZIPK”.

What about the “relative percent RLC20 phosphorylation, basal (unstimulated) state” value (aortic SM cells) of the same molecule?
The value was “did not significantly affect”.

What about the “relative percent RLC20 phosphorylation, S1P stimulated state” value (aortic SM cells) of the same molecule?
Its value is “did not significantly affect”.

And the “fold less potent than HS38” value (DAPK1)?
Its value is ~ 5 fold.

What about the “time required to reach 50% of maximal contraction (t1/2 max)” value [2] of the same molecule?
Its value is “did not significantly affect”.

What about the maximum contractile force [2] of the same molecule?
The maximum contractile force was “did not significantly affect”.

For `O=S(=O)(c1cccc2c(I)cccc12)N1CCCNCC1` [ML-7, reference compound], which “elution of GFP-ZIPK from ATP Sepharose” value (GFP-ZIPK) is on record?
Its value is “failed to elute GFP-ZIPK”.
